Laboratory results taken from ChEMBL document CHEMBL5724801, “EUbOPEN Chemogenomics Library - Multiplex” (2024).
Values joined by “and” are separate entries in the source; they are usually repeats but may differ in a detail not shown here. Identical values can stand only once.

Tested on: Fibroblast
Assay: Multiplex assay against human fibroblast
Assay type: toxicity, cell-based
Outline: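 Cells were classed with CellPathfinder machine-learning gating, first as Hoechst high-intensity objects or normal cells, then (normal cells) as healthy, pyknosed or fragmented nuclei, and finally (pyknosed cells) as mitotic or apoptotic. Staining of live cells at seeding used Hoechst33342, BioTracker Green Microtubule Cytoskeleton Dye, MitoTracker Red and Annexin V Alexa Fluor 680, with imaging on a CQ1 microscope at 37°C and 5% CO2 after compound addition. Tubulin, mitochondrial-mass and membrane-permeability phenotypes are per cents of healthy-nucleus cells.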

[1] = 12 h, 1 µM, compound concentration 1 uM
[2] = 12 h, 10 µM, compound concentration 10 uM
[3] = 24 h, 1 µM, compound concentration 1 uM
[4] = 24 h, 10 µM, compound concentration 10 uM
[5] = 48 h, 1 µM, compound concentration 1 uM
[6] = 48 h, 10 µM, compound concentration 10 uM

With `O=C(NCCO)c1cccc(-c2cc(Nc3ccc(OC(F)(F)F)cc3)ncn2)c1` the “Population Apoptotic (%)” value [1] was 46% and 38%, the “Population Fragmented Nuclei (%)” value [1] was 16% and 29% and the “Population Healthy Nuclei (%)” value [1] was 60% and 46%. The “Population Hoechst High Intensity Objects (%)” value [1] was 3% and 4%, the “Population Membrane Permeable-Phenotype (%)” value [1] was 1% and 10% and the “Population Mitochondria Different-Phenotype (%)” value [1] was 6% and 8%. The “Population Mitotic Cells (%)” value [1] was 53% and 61%, the “Population Normal (%)” value [1] was 96% and 95% and the “Population Pyknosed Nuclei (%)” value [1] was 24% and 23%. The “Population Tubulin-Different-Phenotype (%)” value [1] was 33% and 46%, the “Total Cell Count” value [1] was 130 and 149 and the “Population Apoptotic (%)” value [2] was 37% and 40%. For the same compound, the “Population Fragmented Nuclei (%)” value [2] was 17% and 22%, the “Population Healthy Nuclei (%)” value [2] was 59% and 36% and the “Population Hoechst High Intensity Objects (%)” value [2] was 5% and 10%. For the same compound, the “Population Membrane Permeable-Phenotype (%)” value [2] was 0% and 11%, the “Population Mitochondria Different-Phenotype (%)” value [2] was 13% and 11% and the “Population Mitotic Cells (%)” value [2] was 62% and 59%. The “Population Normal (%)” value [2] was 94% and 89%, the “Population Pyknosed Nuclei (%)” value [2] was 22% and 40% and the “Population Tubulin-Different-Phenotype (%)” value [2] was 54% and 79%. The “Total Cell Count” value [2] was 185 and 192, the “Population Apoptotic (%)” value [3] was 56% and 52% and the “Population Fragmented Nuclei (%)” value [3] was 16% and 24%. For the same compound, the “Population Healthy Nuclei (%)” value [3] was 60% and 50%, the “Population Hoechst High Intensity Objects (%)” value [3] was 1% and 2% and the “Population Membrane Permeable-Phenotype (%)” value [3] was 2% and 5%. The “Population Mitochondria Different-Phenotype (%)” value [3] was 4% and 5%, the “Population Mitotic Cells (%)” value [3] was 43% and 47% and the “Population Normal (%)” value [3] was 98% and 97%. The “Population Pyknosed Nuclei (%)” value [3] was 22% and 25%, the “Population Tubulin-Different-Phenotype (%)” value [3] was 33% and 42% and the “Total Cell Count” value [3] was 135 and 139. For the same compound, the “Population Apoptotic (%)” value [4] was 50% and 41%, the “Population Fragmented Nuclei (%)” value [4] was 14% and 30% and the “Population Healthy Nuclei (%)” value [4] was 61% and 36%. For the same compound, the “Population Hoechst High Intensity Objects (%)” value [4] was 11% and 7%, the “Population Membrane Permeable-Phenotype (%)” value [4] was 1% and 10% and the “Population Mitochondria Different-Phenotype (%)” value [4] was 21% and 25%. The “Population Mitotic Cells (%)” value [4] was 50% and 58%, the “Population Normal (%)” value [4] was 88% and 92% and the “Population Pyknosed Nuclei (%)” value [4] was 24% and 32%. For the same compound, the “Population Tubulin-Different-Phenotype (%)” value [4] was 53% and 84%, the “Total Cell Count” value [4] was 175 and 187 and the “Population Apoptotic (%)” value [5] was 82% and 45%. The “Population Fragmented Nuclei (%)” value [5] was 21% and 31%, the “Population Healthy Nuclei (%)” value [5] was 65% and 53% and the “Population Hoechst High Intensity Objects (%)” value [5] was 1%. For the same compound, the “Population Membrane Permeable-Phenotype (%)” value [5] was 3% and 6%, the “Population Mitochondria Different-Phenotype (%)” value [5] was 1% and 4% and the “Population Normal (%)” value [5] was 98%. The “Population Pyknosed Nuclei (%)” value [5] was 13% and 14%, the “Population Tubulin-Different-Phenotype (%)” value [5] was 28% and 38% and the “Total Cell Count” value [5] was 130 and 156. For the same compound, the “Population Apoptotic (%)” value [6] was 70% and 76%, the “Population Fragmented Nuclei (%)” value [6] was 35% and 40% and the “Population Healthy Nuclei (%)” value [6] was 51% and 47%. The “Population Hoechst High Intensity Objects (%)” value [6] was 13% and 6%, the “Population Membrane Permeable-Phenotype (%)” value [6] was 0% and 13% and the “Population Mitochondria Different-Phenotype (%)” value [6] was 26% and 19%. The “Population Mitotic Cells (%)” value [6] was 30% and 23%, the “Population Normal (%)” value [6] was 86% and 93% and the “Population Pyknosed Nuclei (%)” value [6] was 13% and 11%. For the same compound, the “Population Tubulin-Different-Phenotype (%)” value [6] was 64% and 86% and the “Total Cell Count” value [6] was 170 and 198.
